# Hit rate of the full screen: of about 310,000 compounds, about 1,500 (0.48%) were called active.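 How the source made its calls: active means B-score above 5 SD of library B-scores, and initial fluorescence ratio not above library mean plus 5 SD; inactive means the rest.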 The entries come from a sample that favours actives as a whole.
# Molecular target: Short transient receptor potential channel 4 (Mus musculus) (UniProt Q9QUQ5)
# Assay: TRPC4 cation channel opening, calcium rise – Fluo4 calcium, HEK293 TRPC4beta/mu-opioid cells, primary screen (AID 2237);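 on B-score: positive B-score marks a calcium rise read as TRPC4 activation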
# Details: Fluo4 calcium fluorescence, at 10 µM; active compounds read high
# Method in brief: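 Assay system – TRPC4beta and mu-opioid receptor HEK293 stable cells · Measured by – Fluo4 fluorescence, kinetic · Schedule – dye loading 45 min room temperature, 110 s kinetic read · Read-out – B-scored integrated calcium fluorescence ratio · Controls – buffer and maximal DAMGO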
# Short transient receptor potential channel 4 (Mus musculus), sequence (Q9QUQ5 whole entry, looked up): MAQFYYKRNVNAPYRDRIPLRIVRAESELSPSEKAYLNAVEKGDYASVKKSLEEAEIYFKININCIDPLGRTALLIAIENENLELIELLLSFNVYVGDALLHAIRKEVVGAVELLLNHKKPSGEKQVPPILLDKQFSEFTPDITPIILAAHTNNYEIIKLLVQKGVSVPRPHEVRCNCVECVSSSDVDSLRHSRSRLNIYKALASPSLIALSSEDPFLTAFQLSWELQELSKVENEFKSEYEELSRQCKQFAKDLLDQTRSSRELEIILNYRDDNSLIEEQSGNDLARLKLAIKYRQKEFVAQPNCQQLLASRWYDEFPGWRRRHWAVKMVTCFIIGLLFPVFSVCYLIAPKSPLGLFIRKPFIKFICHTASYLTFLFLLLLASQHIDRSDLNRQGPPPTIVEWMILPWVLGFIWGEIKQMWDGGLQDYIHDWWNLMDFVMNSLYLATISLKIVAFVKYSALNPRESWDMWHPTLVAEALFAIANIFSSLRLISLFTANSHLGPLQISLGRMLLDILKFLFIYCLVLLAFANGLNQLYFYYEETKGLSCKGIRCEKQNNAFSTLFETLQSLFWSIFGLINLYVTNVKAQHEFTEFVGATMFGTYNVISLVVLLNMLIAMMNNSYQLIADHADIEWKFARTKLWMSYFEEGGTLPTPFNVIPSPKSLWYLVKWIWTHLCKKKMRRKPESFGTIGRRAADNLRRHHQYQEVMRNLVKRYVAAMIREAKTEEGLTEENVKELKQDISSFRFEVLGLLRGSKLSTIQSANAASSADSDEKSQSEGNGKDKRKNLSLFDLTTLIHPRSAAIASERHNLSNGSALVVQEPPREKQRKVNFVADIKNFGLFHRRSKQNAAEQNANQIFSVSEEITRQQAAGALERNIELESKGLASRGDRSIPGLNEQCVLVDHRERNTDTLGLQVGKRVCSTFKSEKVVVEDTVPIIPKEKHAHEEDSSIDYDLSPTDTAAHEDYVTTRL
row,SMILES,B-score
1,CC(=O)N1CCN(CC(c2ccccc2)c2ccccc2)CC1,inactive
2,COC(=O)c1sc(-c2ccc(C(C)(C)C)cc2)cc1NC(=O)/C=C/C(=O)O,inactive
3,CC(C)Oc1ccc(CCC(=O)NNC(=S)NCc2ccccc2)cc1,123 (active)
4,O=C(Nc1cccnc1)c1cc(Cl)ccc1Cl,inactive
5,Cc1cc(-c2ccc(C)c(S(=O)(=O)NCCCN(Cc3ccccc3)C(C)C)c2)on1,127 (active)
6,CCOc1ccc(NS(=O)(=O)c2ccc(C(=O)NCC(c3ccccc3OC)N3CCCC3)cc2)cc1 (stereo not drawn),inactive
7,COC(=O)c1cc(S(=O)(=O)NC2CCN(Cc3ccccc3)CC2)cn1C,inactive
8,Cc1ccnc(NC(=O)CCNS(=O)(=O)c2ccc(C)c(C)c2)c1,inactive
9,c1ccc(C2CCC(N3CCC(N4CCCCC4)CC3)CC2)cc1 (stereo not drawn),123 (active)
10,OCCNCc1cccc(OCc2ccccc2Cl)c1,inactive
11,CCn1cc(-c2cc(C(=O)O)on2)c(C)n1,inactive
12,CN(CC(=O)Nc1ccccc1Cl)C(=O)COc1cccc2c1OC(C)(C)C2,inactive
13,CN(C)CCNC(=O)Cc1ccc([N+](=O)[O-])cc1,inactive
14,C=CCc1ccc(OCCOc2cccc(/C=N/n3cnnc3)c2)c(OC)c1,inactive
15,CC(=O)c1ccc(N2CCN(C(=O)CCc3ccccc3)CC2)cc1,inactive
16,COc1ccc(C)cc1N(CC(=O)N1CCCC1)S(=O)(=O)c1ccccc1,inactive
17,CC(Oc1ccc2ccccc2c1)C(=O)NNC(=S)NC(=O)c1ccco1 (stereo not drawn),65 (active)
18,CSCc1nnc(NC(=O)c2ccc(S(=O)(=O)N3CCCCC3C)cc2)o1 (stereo not drawn),inactive
19,O=C(OCCN=C1NS(=O)(=O)c2ccccc21)c1cccc([N+](=O)[O-])c1,inactive

row,SMILES,B-score
1,S=C(Nc1ccc(Br)cc1Cl)NC1CCN(Cc2ccccc2)CC1,57 (active)
2,CC1(C)N=C(c2ccccn2)C(C)(C)N1O,inactive
3,CCc1ccc(C(CNc2nc(C(F)(F)F)nc3ccccc23)N(C)C)cc1 (stereo not drawn),51 (active)
4,CC(C)N(Cc1ccccc1)C(=O)COC(=O)c1cnccn1,inactive
5,COc1cc(CO)ccc1OCC(=O)Nc1cccc2ccccc12,inactive
6,O=C(COc1ccc(Br)cc1F)NC1CCN(Cc2ccccc2)CC1,inactive
7,CC(C)N(Cc1nnc(-c2ccc(Cl)cc2)o1)C(=O)C1=COCCO1,inactive
8,CC1CCN(CC(=O)Nc2nccs2)CC1,inactive
9,O=C(Nc1ccc2ccccc2c1)/C(=C/c1cccc(Br)c1)NC(=O)c1ccco1,inactive
10,S=c1nc(C23CC4CC(CC(C4)C2)C3)nc2sccn12,inactive
11,CCCn1nc(C(=O)N2CCCc3ccccc32)c2ccccc2c1=O,inactive
12,CN(C)CCCN(C(=O)c1ccc(S(=O)(=O)N2CCCCCC2)cc1)c1nc2cc3c(cc2s1)OCCO3,inactive
13,Cc1ccc(C(=O)NC23CC4CC(CC(C4)C2)C3)c(Cl)c1,inactive
14,CCC1CCCCN1CCCNC(=O)c1cc2c(Cl)nc3ccccc3c2s1 (stereo not drawn),inactive
15,O=C(NCc1ccccc1)C1=C[C@@H](c2ccc(C(F)(F)F)cc2)C[C@@H](OCc2ccc(CO)cc2)O1,inactive
16,Cc1ccc(-c2nn(-c3ccccc3)cc2CN(Cc2ccccc2)C(=O)CCC(=O)O)o1,inactive
17,COc1ccc(C[C@H]2CN3C(=NC[C@H]3C)N2CCNC(=O)CCC2CCCCC2)cc1,78 (active)
18,COCC(=O)Nc1ccc(Br)cc1,inactive
19,CC(=O)c1ccc(S(=O)(=O)Nc2ccc(-c3ccc4nncn4n3)cc2)cc1,inactive
